From PubChem
CCR6 antagonist = antagonists of human CCR6 receptor; P51684; inhibition, % at 20 µM; CHO-K1 CCR6 PathHunter beta-arrestin, luminescence, CCL20-stimulated; actives 0.49% (n = 340,000);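 active = compounds whose inhibition of the agonist-driven luminescence signal at 20 µM reaches about 50%, limit read from the data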;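 also: cells stimulated with CCL20 at 14 nM final; plate controls were DMSO with CCL20 for no effect and DMSO without agonist for full effect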
APJ antagonist = blocks the human apelin receptor APJ; CHO-K1 APJ beta-arrestin complementation, luminescence; inhibition, % at 20 µM; actives 0.32% (n = 330,000); AID 2521;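 active = inhibition above about 40% at 20 µM, limit read from the data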;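 also: cells challenged with 10 nM apelin-13 agonist together with compound; plate controls were apelin-13 plus DMSO wells for no effect and DMSO wells lacking apelin-13 for full effect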
EBI2 antag = antagonists of human EBI2 receptor | P32249 | EBI2 beta-arrestin recruitment, luminescence, 7a,25-OHC stimulated | inhibition, % at 5 µM | actives 0.81% (n = 360,000) | AID 651636; in the data active = inhibition above about 38%;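 also: enzyme fragment complementation signal reports receptor beta-arrestin coupling in cells; 0% = agonist plus DMSO wells and 100% = wells without agonist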
Target sequence (P32249 whole entry, looked up, the tested form may be a part): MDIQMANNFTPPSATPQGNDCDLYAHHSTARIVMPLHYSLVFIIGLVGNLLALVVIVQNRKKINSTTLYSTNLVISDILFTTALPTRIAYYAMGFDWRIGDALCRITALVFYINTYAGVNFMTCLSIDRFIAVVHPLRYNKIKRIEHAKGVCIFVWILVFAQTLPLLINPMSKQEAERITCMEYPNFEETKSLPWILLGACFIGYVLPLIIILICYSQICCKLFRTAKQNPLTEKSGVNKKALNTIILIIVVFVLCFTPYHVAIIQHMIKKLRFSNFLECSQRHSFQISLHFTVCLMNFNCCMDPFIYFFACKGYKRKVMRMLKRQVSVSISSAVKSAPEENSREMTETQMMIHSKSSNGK
APJ agonist = APJ receptor agonism. actives 0.11% (n = 330,000). activation, % at 20 µM. CHO-K1 APJ PathHunter beta-arrestin, luminescence; 0% DMSO wells, 100% apelin. P35414. AID 2520;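 active = activation more than six SD over the plate average, tested at 20 µM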;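 also: 0% = DMSO alone and 100% = apelin-13 at 10 nM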
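Test system – PathHunter CHO-K1 APJ (AGTRL-1) beta-arrestin reporter cells · Input – 1000 cells/well · Compound – single test compound dose, 20 µM final, 1% DMSO · Times – compound stimulation 90 min at 25 °C, detection 60 min · Technique – beta-gal luminescence · Read-out basis – APJ–arrestin association signal · Control set – negative DMSO alone, positive Apelin-13 at 10 nM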
CXCR6 block = CXCR6 (human) receptor inhibition; inhibition, % at 20 µM; O00574; actives 0.36% (n = 360,000); CHO-K1 PathHunter CXCR6 beta-arrestin, luminescence; in the data active = inhibition above about 34%, passing the limit was not always enough;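 also: antagonist mode with CXCL16 agonist at 10 nM final; 0% = 10 nM CXCL16 with DMSO and 100% = unstimulated wells without agonist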
EBI2 conf = confirmation of human EBI2 receptor antagonists | shares compounds with EBI2 antag | EBI2 beta-arrestin luminescence, 7a,25-OHC antagonism | inhibition, % at 5 µM | actives 29% (n = 2,400) | AID 651997;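 active = inhibition of at least 50%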
EBI2 agonist = EBI2 agonism counter-screen; shares compounds with EBI2 antag; EBI2-expressing cells, agonist mode, luminescence, 60 min; 0% vehicle, 100% 7α,25-dihydroxycholesterol control; activation, % at 5 µM; 2,400 tested, under 10 active;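 active = activation of at least 50%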
bGal cs = inhibits E. coli beta-galactosidase, counter-screen for EBI2 antagonists; actives 1% (n = 2,400); inhibition, % at 5 µM; purified beta-galactosidase, luminescent Galacton Star, 15 min; AID 652176; shares compounds with EBI2 antag;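 active = replicate-average signal at least 3 plate SD below neutral wells, shown as high inhibition, flagging enzyme-inhibiting false positives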;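 also: 0% = DMSO wells with enzyme and 100% = wells lacking enzyme; higher means stronger loss of beta-gal luminescence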
* = called active by the depositor; nt = no result shown. Compounds with a hit are over-represented: about 1.5% of the library has one in this group of screens.

SMILES	CCR6 antagonist	APJ antagonist	EBI2 antag	APJ agonist	CXCR6 block	EBI2 conf	EBI2 agonist	bGal cs
O=C(Nc1cccc([N+](=O)[O-])c1)Nc1cccc([N+](=O)[O-])c1	36	16	8	-4	23	nt	nt	nt
O=C(c1cc2cc(Cl)ccc2[nH]1)N1CCN(Cc2ccc3c(c2)OCO3)CC1	7	-20	95*	8	-25	85*	-1	-17
COCCCN(Cc1ccco1)C(=O)Cn1ncc2c(=O)oc3ccc(C)cc3c21	11	-11	55*	-1	-7	40	-1	-12
Cc1nc(NC(=O)CSc2nnc(-c3ccccc3)c(-c3ccccc3)n2)c(Cl)cc1Cl	13	5	42*	-2	6	25	1	3
O=C1c2ccccc2C(c2nnnn2Cc2ccccc2)N1Cc1ccc2c(c1)OCO2 (stereo not given)	nt	nt	6	nt	6	nt	nt	nt
CCc1ccc(C(=O)COC(=O)CNC(=O)Cc2ccccc2)cc1	-2	-1	9	-3	-5	nt	nt	nt
O=C(COc1ccccc1)NNC(=O)c1cc2ccccc2o1	-9	8	1	3	2	nt	nt	nt
O=C(Nc1ccccc1)Nc1ncc(C(F)(F)F)cc1Cl	nt	nt	-6	nt	2	nt	nt	nt
Cc1ccc(CNC(=O)[C@H]2O[C@@H](n3cnc4c(N)ncnc43)[C@H](O)[C@@H]2O)o1	nt	nt	-4	nt	-2	nt	nt	nt
O=C(c1ccc(Cl)cc1)N1CCN(C(=O)C2CCCCC2)CC1	3	5	60*	1	-4	17	3	3
COc1ccc(-c2cnc(N)nc2-c2ccc(OC)cc2O)cc1	2	-9	81*	0	-6	44	0	-9
CC(Oc1ccc(F)cc1)C(=O)Oc1ccc(N(C)S(=O)(=O)c2ccccc2)cc1 (stereo not given)	16	8	-2	-1	-5	nt	nt	nt
COc1ccccc1N1CCN(S(=O)(=O)CCNC(=O)/C=C/c2ccc3c(c2)OCO3)CC1	nt	nt	78*	nt	2	59*	0	8
CCn1c(SCC(=O)Nc2oc(C)c3c(C)n[nH]c(=O)c23)nnc1-c1ccco1	nt	nt	-4	nt	11	nt	nt	nt
COc1ccc(OC)c(C(=O)c2ccc(C(=O)Nc3ccc4ccccc4c3)cc2)c1	2	5	88*	-2	2	55*	-1	-9
COc1ccccc1CNC(=O)C1(c2ccc(Cl)cc2)CC1	2	17	0	-2	2	nt	nt	nt
Cc1cc(NCc2ccccn2)n2ncc(-c3ccc(Cl)cc3)c2n1	21	13	12	5	17	nt	nt	nt
CCN1CCN(C(=O)/C=C/c2cccc(Cl)c2)CC1	6	11	75*	-6	-3	34	1	2
Cn1c(=O)c2[nH]c(CCCCCCCc3nc4ccccc4[nH]3)nc2n(C)c1=O	4	nt	-1	nt	-14	nt	nt	nt
CCCCNC(=O)c1nc(C2CCNCC2)oc1-c1ccccc1	nt	nt	-15	nt	nt	nt	nt	nt
O=C1NN(c2ccc(Cl)cc2)C(=O)/C1=C\c1ccc(-c2cccc(C(=O)O)c2)o1	22	nt	-9	nt	20	nt	nt	nt
COc1ccc(C(=O)/C=C2\C(=O)Nc3ccc(Br)cc32)cc1	21	nt	78*	nt	36	70*	0	-10
CC(OC(=O)CNC(=O)c1ccc2ccccc2c1)C(=O)N(C)C1CCCCC1 (stereo not given)	14	17	50*	-5	11	25	-1	-10
CCCC(=O)c1ccc(N2CCN(C(=O)c3ccc(Br)cc3)CC2)c(F)c1	-2	-20	71*	3	-4	29	3	8
Nc1nc2c(ncn2[C@@H]2O[C@H](CNS(=O)(=O)C3CC3)[C@@H](O)[C@H]2O)c(=O)[nH]1	nt	nt	-11	nt	7	nt	nt	nt
SMILES	CCR6 antagonist	APJ antagonist	EBI2 antag	APJ agonist	CXCR6 block	EBI2 conf	EBI2 agonist	bGal cs
C[C@H](CO)N1C[C@H](C)[C@@H](CN(C)C(=O)NC2CCCCC2)Oc2c(NC(=O)C3CC3)cccc2C1=O	8	3	0	-3	0	nt	nt	nt
COc1ccc(-n2cc(-c3ccccc3)[nH]c2=S)cc1	9	-19	74*	5	-10	48	-1	-14
COc1ccccc1C(O)c1ncc(-c2cccc3ccccc23)[nH]1 (stereo not given)	nt	nt	-6	nt	-12	nt	nt	nt
O=C(CN1C(=O)C2CC=CCC2C1=O)Nc1ccccc1N1CCCC1 (stereo not given)	12	9	5	-5	4	nt	nt	nt
CC1CN(C(=O)c2cc3cc(F)ccc3[nH]2)CC(C)O1 (stereo not given)	8	-5	-2	2	0	nt	nt	nt
CCOC(=O)N1CCN(C(=O)c2cc3c(=O)[nH]c4ccccc4c3s2)CC1	3	-6	77*	2	-7	70*	-1	6
O=C(c1cc2c(s1)-c1ccccc1OC2)N1CCN(c2ccccc2)CC1	3	18	60*	-1	0	55*	-1	-14
CC1(c2nnc(-c3ccc(F)cc3)o2)CC(c2c(Cl)cccc2Cl)=NO1 (stereo not given)	12	13	50*	-4	0	49	0	4
COc1ccc(C(=O)NC(=S)Nc2cc3oc4ccccc4c3cc2OC)cc1	1	0	48*	12	-12	36	0	8
O=C(C[C@H]1CC[C@@H](NC(=O)Cc2cccnc2)[C@@H](CO)O1)NCc1ccc2c(c1)OCO2	nt	nt	0	nt	nt	nt	nt	nt
COc1ccc(CNC(=O)C2CCN(S(=O)(=O)c3cccc(C(F)(F)F)c3)CC2)cc1	10	5	54*	1	-6	38	0	-16
CCCCCCSc1ccc(-c2nc3ccc(C)cn3c2NCc2ccccc2)cc1OC	43	-3	72*	-9	20	44	1	2
FC(F)Oc1ccc(NC(=S)Nc2ccc3cn[nH]c3c2)cc1	-3	-24	53*	0	3	47	0	-14
CCOc1ccc(N2CC(C(=O)Nc3ccc(S(=O)(=O)NCC4CCCO4)cc3)CC2=O)cc1 (stereo not given)	-1	4	51*	0	-13	27	1	7
COc1ccnc(CSC(N)=Nc2ccccc2C(F)(F)F)c1	-8	-13	1	0	-6	nt	nt	nt
